Sampled rows, rich in hits. Any-hit rate of the full collection: about 3.5%.
MrgX1 agonist – human MrgX1 receptor agonism, primary screen; actives 0.44% (n = 310,000); MrgX1-HEK293 cells, Fluo-4 calcium fluorescence, agonist mode; active compounds read high; B-score at 10 µM;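 active = calcium response B-score plate-corrected fluorescence ratio at least 3 library SD, with starting fluorescence B-score inside 5 SD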
Target sequence (Q96LB2 whole entry, looked up): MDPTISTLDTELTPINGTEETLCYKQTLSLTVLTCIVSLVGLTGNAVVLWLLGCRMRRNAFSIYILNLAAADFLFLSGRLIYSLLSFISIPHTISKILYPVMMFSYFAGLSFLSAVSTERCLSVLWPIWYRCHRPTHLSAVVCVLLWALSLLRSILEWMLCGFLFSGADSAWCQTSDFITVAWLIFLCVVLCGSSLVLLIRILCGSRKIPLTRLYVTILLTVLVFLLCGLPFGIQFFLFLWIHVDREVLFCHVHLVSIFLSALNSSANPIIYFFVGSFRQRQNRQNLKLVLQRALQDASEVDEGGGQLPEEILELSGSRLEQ
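Material – MrgX1-expressing HEK293 cells · Input – 15,000 cells seeded per well · Dosing – compound as first of three additions · Times – overnight seeding, then 1 h dark dye loading · Measured by – kinetic Fluo-4 NW fluorescence of intracellular calcium · Read-out – B-scored fluorescence response ratio · Benchmarks – positive and negative control wells on each plate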
MrgX1 allo act – human MrgX1 positive allosteric modulation, primary screen; Q96LB2; MrgX1-HEK293, Fluo-4 calcium flux, FDSS; active compounds read high; B-score at 10 µM; actives 0.63% (n = 310,000);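 active = plate-corrected calcium response at least 3 library SD above typical, normal starting fluorescence, not activating the receptor alone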;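 also: compound read alongside a low EC10 to EC30 dose of BAM8-22 agonist; peak minus trough fluorescence over baseline measured at the second addition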
RGS4 block – inhibitors of human RGS4; B-score at 10 µM; HEK293 M3R/RGS4 inducible, Fluo-4 calcium flux; active compounds read high; triggered by carbachol at its EC20; actives 0.45% (n = 310,000); AID 463165; P49798;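 active = B-score, a plate-corrected calcium signal, over three deviations above library mean, with baseline fluorescence within five deviations of library mean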;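 also: RGS4 expression induced by doxycycline in cells with stable M3 receptor; B-score is computed from the integrated fluorescence ratio over baseline after carbachol; higher B-score means a larger calcium signal and so more RGS4 inhibition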
Target sequence (P49798 whole entry, looked up): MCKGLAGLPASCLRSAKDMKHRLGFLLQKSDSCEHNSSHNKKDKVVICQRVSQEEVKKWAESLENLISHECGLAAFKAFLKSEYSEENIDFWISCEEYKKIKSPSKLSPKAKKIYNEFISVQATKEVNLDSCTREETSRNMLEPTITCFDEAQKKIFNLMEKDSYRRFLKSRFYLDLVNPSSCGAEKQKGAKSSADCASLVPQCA
RGS4 pot – RGS4 potentiation or activation | HEK293 M3R/inducible RGS4, carbachol calcium flux Fluo4; active compounds read low | B-score at 10 µM | actives 0.92% (n = 310,000) | AID 463111;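 active = B-score of the integrated calcium signal more than 4 SD below the library mean, with starting fluorescence not abnormally high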;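 also: negative B-score means reduced calcium response which marks RGS4 activation or potentiation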
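Also added: carbachol at ECmax as muscarinic agonist stimulus; Assay system: HEK293 cells with stable M3R and inducible RGS4; Timing: overnight RGS4 induction, 30 min dye load 37 °C, 20 min compound RT; Measured by: Fluo4-AM (2 µM) calcium-flux fluorescence, kinetic read.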
MrgX1 antag – human MrgX1 receptor antagonism, primary screen; MRGX1-HEK293 calcium flux, Fluo-4, BAM8-22 antagonism; active compounds read low; actives 1.3% (n = 310,000); Q96LB2; B-score at 10 µM;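 active = calcium-response B-score plate-corrected more than 3 library SD below zero, starting fluorescence within 5 deviations, no agonist response on first addition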;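 also: peak minus trough fluorescence over baseline after final BAM8-22 challenge near maximal dose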
MrgX1 allo conf – human MrgX1 positive allosteric modulation, re-confirmation; actives 13% (n = 1,200); MrgX1-HEK293, Fluo-4 calcium fluorescence, FDSS; shares compounds with MrgX1 allo act; activation (ratio percentage), % at 10 µM;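 active = ratio at least 3 SD above the weak peptide control, stable starting fluorescence, no direct agonism earlier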;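 also: compound followed by low BAM8-22 agonist challenge near EC20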
HEK293 Ca flux – counter-screen for MrgX1 antagonists: effect in parental HEK293 cells. shares compounds with MrgX1 antag. Fluo-4 calcium fluorescence, FDSS. fluorescence ratio F(max-min)/F0 at 10 µM. actives 2% (n = 4,000). AID 624111;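 active = duplicate-averaged calcium fluorescence ratio at least three times the standard deviation of buffer wells, a nonspecific response in parental cells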
HEK293 Ca counter – counter-screen for MrgX1 allosteric activators: effect in parental HEK293 cells. shares compounds with MrgX1 antag. parental HEK293 calcium flux, Fluo-4 fluorescence ratio; active compounds read high. fluorescence ratio F(max-min)/F0 at 10 µM. actives 0.4% (n = 4,000);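 active = calcium fluorescence ratio, averaged over duplicates, at least 3 SD of the buffer-well ratio, meaning a nonspecific response in receptor-free cells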;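 also: untransfected parental HEK293 lacking MrgX1 used as counterscreen for MrgX1 allosteric activators; fluorescence change taken during the second addition on a kinetic imager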
HEK293 Ca cntr2 – counter-screen for MrgX1 activators: effect in parental HEK293 cells | shares compounds with MrgX1 antag | actives 8.7% (n = 4,000) | Fluo-4 calcium fluorescence (FDSS); active compounds read high | fluorescence ratio F(max-min)/F0 at 10 µM;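 active = calcium fluorescence ratio at least three times the spread of buffer wells, meaning a non-specific response in parental cells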
Of the large screens only hits and unclear results are named; the others gave an inactive call (follow-up assays come after a bar, where shown).

Cc1sc2ncnc(N3CCCCC3C)c2c1C (centres undefined)	MrgX1 allo act 12 | MrgX1 allo conf 6.3% | HEK293 Ca flux inactive | HEK293 Ca counter inactive | HEK293 Ca cntr2 inactive
COc1ccc(C(=O)/C=C/c2ccc(OCc3ccccc3)cc2)cc1CSCC(=O)O	none
CC(=O)NC(CC(=O)Oc1ccc(C)cc1Br)c1ccccc1 (centres undefined)	none
Cc1c(N(C)S(=O)(=O)c2cccc(C(=O)NC(C)C)c2)c(=O)n(-c2ccccc2)n1C	none
Cc1c(CN2CCC(n3nccc3NC(=O)C3CC3)CC2)[nH]c2ccccc12	none
CC12CCC(=O)N1C(C(=O)NCc1ccccc1Cl)CS2 (centres undefined)	none
Cc1ccc(C(=O)Nc2ccccc2C(=O)NCc2ccco2)cc1S(=O)(=O)N1CCCCC1	none
CC1CCc2c(sc(NC(=O)CSc3ncn[nH]3)c2C#N)C1 (centres undefined)	none
COc1ccccc1CCNC(=O)CSc1ccc(-c2cccs2)nn1	MrgX1 allo act 7.9 | MrgX1 allo conf inactive | HEK293 Ca flux inactive | HEK293 Ca counter inactive | HEK293 Ca cntr2 inactive
CCCc1ccc2oc(C(=O)N3CCC(COC)C3)c(C)c2c1 (centres undefined)	none
Nc1ccc(Cl)cc1C(=O)OCC(=O)NC1CCS(=O)(=O)C1 (centres undefined)	MrgX1 allo act 15.9 | MrgX1 allo conf inactive | HEK293 Ca flux inactive | HEK293 Ca counter inactive | HEK293 Ca cntr2 inactive
O=C1C(=O)N(C2CCS(=O)(=O)C2)C(c2cccc(O)c2)/C1=C(/O)c1ccc(Cl)cc1 (centres undefined)	none
CC(=O)Oc1ccc(C(=O)Nc2ccccc2C(=O)Nc2cccc(C(=O)O)c2)cc1	MrgX1 allo act 10 | MrgX1 allo conf inactive | HEK293 Ca flux inactive | HEK293 Ca counter inactive | HEK293 Ca cntr2 inactive
O=C(NCCCNC(=O)c1ccc(-c2cc(Cl)ccc2Cl)o1)c1cnccn1	MrgX1 allo act 18 | MrgX1 allo conf 20% | HEK293 Ca flux inactive | HEK293 Ca counter inactive | HEK293 Ca cntr2 inactive
CCCSc1nnc(N2C(=O)CC(c3ccsc3)C3=C2CCCC3=O)s1 (centres undefined)	MrgX1 allo act 8.8 | MrgX1 allo conf inactive | HEK293 Ca flux inactive | HEK293 Ca counter inactive | HEK293 Ca cntr2 inactive
COC(=O)c1ccccc1NC(=S)NC(=O)c1ccccc1	none
COc1ccccc1CN(C)CC(=O)Nc1ccccc1-c1ccccc1	MrgX1 allo act 9.99 | MrgX1 allo conf inactive | HEK293 Ca flux inactive | HEK293 Ca counter inactive | HEK293 Ca cntr2 inactive
Cc1nc2c3cc(F)ccc3n(Cc3ccccc3F)c2s1	MrgX1 allo act 9 | MrgX1 allo conf inactive | HEK293 Ca flux inactive | HEK293 Ca counter inactive | HEK293 Ca cntr2 inactive
CC1CCN(C(=O)COc2ccc3ccccc3c2Br)CC1	MrgX1 allo act 6.5 | MrgX1 allo conf inactive | HEK293 Ca flux inactive | HEK293 Ca counter inactive | HEK293 Ca cntr2 inactive
O=C(Nc1ccccc1C(=O)O)c1cccc(NC(=O)c2ccc(Br)o2)c1	MrgX1 allo act 17 | MrgX1 allo conf inactive | HEK293 Ca flux inactive | HEK293 Ca counter inactive | HEK293 Ca cntr2 inactive
Cc1cc(C(=O)CN2C(=O)NC3(CCC(C)CC3)C2=O)c(C)n1C (centres undefined)	MrgX1 allo act 12 | MrgX1 allo conf inactive | HEK293 Ca flux inactive | HEK293 Ca counter inactive | HEK293 Ca cntr2 inactive
CCOc1ccccc1CN1CCNC(=O)C1CC(=O)N(C)CCc1cnn(C)c1 (centres undefined)	none
CCN(CC)S(=O)(=O)c1ccc(N2CCc3cc(OC)c(OC)cc3C2)nc1	none
Nc1nc(C23CC4CC(CC(Cl)(C4)C2)C3)cs1	none

From PubChem
